In PMC6001286 (Advanced biosystems, 2017):
Starred links: 1 amine or outer side, 2 acyl side, 3 side chain; linkers in the order of their positions; H or OH if unused. Positions of bridges follow the written chain, without caps; N, C: chain ends. Non-standard residues stand in square brackets, D forms with d. Primed or numbered codes have the meaning given here. *: point of attachment. PEG2′ = PEG2 (Ebes) spacer between FITC and the peptide N-terminus, O=C(CCC(=O)[*:2])NCCOCCOCCN[*:1]; FITC = O=C1OC2(c3ccc(O)cc3Oc3cc(O)ccc32)c2ccc(NC(=S)*)cc21; Phe(3,5-F2) = N[C@@H](Cc1cc(F)cc(F)c1)C(=O)O; Hyp = O=C(O)[C@@H]1C[C@@H](O)CN1

Assays:
[1] = test system: Jurkat tumor cells; experiment: flow cytometry binding to Jurkat cells; assay type: cell-based, human; details: α4β1-expressing; data not shown
Summary of the method: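 Jurkat cells were grown in RPMI 1640 with 10% FBS and penicillin/streptomycin (37°C, 5% CO2). Cells were incubated 30 min in 3% FBS/PBS with FITC-PEG-labeled peptide or scrambled analogue at 1 μM; anti-α3-FITC was used at 1 μg per million cells. Cells were washed thrice and resuspended in 3% FBS with 1% sodium azide. Three replicates, ≥10,000 gated cells each.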

[2] = on-bead flow cytometry binding to Jurkat exosomes; set-up: species or system human; details: α4β1-expressing, data not shown
Summary of the method: (§1)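 Exosomes were isolated by ultracentrifugation: Jurkat EV-depleted culture supernatant, or whole plasma from three healthy donors. Spins were 300 × g, 2,000 × g and 10,000 × g, then twice 100,000 × g for 2 hr at 4°C. Exosomes (10 μg protein) were labeled overnight with FITC-PEG peptide or scrambled analogue (1 μL of 5 mM). Free peptide was removed by 3000 Da spin column. Samples were adsorbed to 3.9 μm aldehyde/sulfate latex beads for flow cytometry. Triplicates, ≥10,000 beads each.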

[3] = on-bead flow cytometry binding to healthy plasma exosomes; set-up: species or system human; details: exosomes isolated by ultracentrifugation
Summary of the method: as §1

Substance: scr-LXY30-Fl: scr-LXY30 labeled with fluorescein isothiocyanate dye via PEG2 spacer at the peptide N-terminus ({FITC-PEG2′}-[dC]G[dD][Hyp][Phe(3,5-F2)]GN[dC]R-NH2; disulfide 1-8)
- binding to Jurkat cells [1]: minimal extent
- binding to Jurkat exosomes [2]: minimal extent
- binding to healthy human plasma exosomes [3]: did not exhibit significant binding

Substance: [cGd-Hyp-Phe(3,5-diF)-G-NcR] (disulfide) [scr-LXY30]
- binding to healthy human plasma exosomes [3]: limited binding
